# Results gathered from unrelated publications.
# Target: Ephrin type-B receptor 1 (EPHB1, Homo sapiens, UniProt P54762)
Structure (SMILES),effect on,action,method,tested at,endpoint,result
Cc1ccc(C(=O)Nc2ccc(CN3CCN(C)CC3)c(C(F)(F)F)c2)cc1C#Cc1cnc2cccnn12,cell-free assay,,,23.5 nM,remaining signal,29%
CC/C(=N\NC(=O)NCc1cccc(O)c1)c1ccc(O)c(C)c1O,enzyme activity,inhibitor,,0.1 µM,inhibition,-1%
C=CC(=O)Nc1cc(Nc2nccc(Nc3cc(Cl)c(F)cc3C(C)(C)O)n2)c(OC)cc1N1CC[C@@H](N(C)C)C1,enzyme activity,inhibitor,,1 µM,inhibition,24%
Nc1ncnc2occ(-c3ccc(NC(=O)Nc4cc(C(F)(F)F)ccc4F)cc3)c12,cell-free assay,,,20 µM,remaining signal,0%
COc1cc2ncnc(Nc3ccc(Oc4ccccc4)c(C)c3C)c2cc1OC,enzyme activity,inhibitor,,1 µM,inhibition,3%
CNC(=O)c1cc(Oc2ccc(NC(=O)Nc3ccc(Cl)c(C(F)(F)F)c3)cc2)ccn1,cell-free assay,,,0.5 µM,remaining signal,102%
CC(C)CC(=O)N1CCc2nc(-c3ccc(Br)cc3)nc(N(C)Cc3ccccc3)c2C1,cell-free assay,,competition with immobilised ligand,0.1 µM,remaining binding,100%
FC(F)c1nc2ccccc2n1-c1nc(N2CCOCC2)nc(N2CCOCC2)n1,enzyme activity,inhibitor,,10 µM,remaining activity,96%
Cc1noc([C@H]2C[C@@H](c3ccc(C(F)(F)F)cc3)CN(C(=O)N3CCS(=O)(=O)C3)C2)n1,cell-free assay,,competition with immobilised ligand,1 µM,remaining binding,100%
CCCOc1ccc(OC)c(F)c1C(=O)c1ccc(C(=O)N[C@@H]2CNC[C@H]2NC(=O)c2ccc3[nH]ncc3c2)cc1,enzyme activity,inhibitor,,10 µM,remaining activity,42%
COc1cc(Cl)c(C(=O)N[C@@H](CN[C@H]2CC[C@@H](N)CC2)Cc2ccc(C#N)cc2)cc1-c1ccc(CN[C@H](C)c2ccc(C)cc2)o1,enzyme activity,inhibitor,,1 µM,remaining activity,122%
O=C1NC(c2ccccn2)Sc2ccccc21 (centres unmarked),cell-free assay,,competition with immobilised ligand,1 µM,remaining binding,90%
CS(=O)(=O)CCNCc1ccc(-c2ccc3ncnc(Nc4ccc(OCc5cccc(F)c5)c(Cl)c4)c3c2)o1,cell-free assay,,,0.5 µM,remaining signal,104%
Cc1cc(NC(=O)c2cccc3cc(-c4cccc5[nH]nc(N)c45)ccc23)ccc1F,enzyme activity,inhibitor,,0.1 µM,activity vs control,127%
CC(C)(C)c1nc2c(s1)c1nc(N)ncc1c1ccc(NS(=O)(=O)c3c(F)cccc3F)c(F)c12,enzyme activity,inhibitor,radiometric,1 µM,remaining activity,76%
C[C@@H]1CN(c2cc(-c3n[nH]c4ccc(OC5(C)CC5)cc34)ncn2)C[C@H](C)O1,cell-free assay,,competition with immobilised ligand,0.1 µM,remaining binding,83%
CCCS(=O)(=O)Nc1ccc(F)c(C(=O)c2c[nH]c3ncc(-c4ccc(Cl)cc4)cc23)c1F,enzyme activity,inhibitor,,1 µM,inhibition,< 10%
Cc1nccc(COC(=O)N2C[C@@H]3[C@@H](CNC(=O)c4ccc5[nH]nnc5c4)[C@@H]3C2)n1,cell-free assay,,competition with immobilised ligand,1 µM,remaining binding,95%
Cc1ccc(Nc2nccc(N(C)c3ccc4c(C)n(C)nc4c3)n2)cc1S(N)(=O)=O,enzyme activity,inhibitor,,10 µM,inhibition,63%
O=C(NCc1ncc(C(F)(F)F)cc1Cl)c1ccc2c(c1)C1(CCS(=O)(=O)CC1)[C@@H](C1CC1)N2S(=O)(=O)c1ccc(F)cc1,cell-free assay,,competition with immobilised ligand,1 µM,remaining binding,100%
CCN(CC)CCNC(=O)c1c(C)[nH]c(/C=C2\C(=O)Nc3ccc(F)cc32)c1C,enzyme activity,inhibitor,,0.3 µM,inhibition,34%
O=C(NS(=O)(=O)c1ccc(NCC2CCOCC2)c([N+](=O)[O-])c1)c1ccc(N2CCN(Cc3ccc(C(F)(F)F)cc3-c3ccc(Cl)cc3)CC2)cc1Oc1cnc2[nH]ccc2c1,cell-free assay,,competition with immobilised ligand,1 µM,remaining binding,100%
COc1cc(-c2cc(-c3ccc(N4CCNCC4)cc3)cnc2C)cc(OC)c1OC,enzyme activity,inhibitor,,1 µM,inhibition,6%
O=C1NC(=O)c2cc(Nc3ccc(F)cc3)c(Nc3ccc(F)cc3)cc21,cell-free assay,,,0.5 µM,remaining signal,103%
Cc1sc(C(=O)NC2COC2)cc1-n1cc(NC(=O)Nc2c(F)cccc2Cl)cn1,enzyme activity,inhibitor,,10 µM,remaining activity,100%
CCN(CC)c1ccc(C2=NNC(=O)CC2C)cc1[N+](=O)[O-] (centres unmarked),enzyme activity,inhibitor,,10 µM,remaining activity,97%
C#Cc1cccc(Nc2ncnc3cc(OCCOC)c(OCCOC)cc23)c1,cell-free assay,,,0.5 µM,remaining signal,100%
Cc1c(NC(=O)c2cc(C(N)=O)nc3cc(F)ccc23)c(C(F)(F)F)nn1Cc1ccc(C#N)cc1,cell-free assay,,competition with immobilised ligand,1 µM,remaining binding,66%
COc1cc(Nc2cnc(C#N)c(O[C@H](C)CN(C)C)n2)ncc1-c1cnn(C)c1,enzyme activity,inhibitor,radiometric,1 µM,remaining activity,100%
